# Measured values: ChEMBL document CHEMBL4152212, “Design and synthesis of BPR1K653 derivatives targeting the back pocket of Aurora kinases for selective isoform inhibition” (Eur J Med Chem, 2018)
# Active and inactive are the calls of the source. The calls are words filed in the database; no cut-off is given here.
# Experiments:
# Aurora kinase A [1] = target: T1, Aurora kinase A (Homo sapiens, UniProt O14965); experiment: Inhibition of GST-tagged human recombinant Aurora A kinase domain (123 to 401 residues) expressed in Sf9 cells after 120 mins by kinase-glo luminescence assay
# T1 sequence (O14965 whole entry): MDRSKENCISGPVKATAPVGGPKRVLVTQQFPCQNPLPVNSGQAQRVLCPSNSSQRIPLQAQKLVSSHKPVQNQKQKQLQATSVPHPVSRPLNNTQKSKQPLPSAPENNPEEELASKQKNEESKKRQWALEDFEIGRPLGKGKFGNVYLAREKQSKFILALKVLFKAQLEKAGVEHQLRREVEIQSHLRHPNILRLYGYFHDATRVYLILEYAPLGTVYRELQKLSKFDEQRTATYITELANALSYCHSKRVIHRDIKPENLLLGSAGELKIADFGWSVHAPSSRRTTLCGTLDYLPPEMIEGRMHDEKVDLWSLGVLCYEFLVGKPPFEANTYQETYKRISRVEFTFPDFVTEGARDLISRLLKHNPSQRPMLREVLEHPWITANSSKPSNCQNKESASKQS
# Aurora kinase B [2] = target: T2, Aurora kinase B (Homo sapiens, UniProt Q96GD4); experiment: Inhibition of human recombinant full length Aurora-B (1 to 344 residues) expressed in Sf9 cells after 90 mins by kinase-glo luminescence assay
# Aurora kinase A [3] = target: T1, Aurora kinase A; experiment: Inhibition of Aurora-A autophosphorylation at Thr288 in human HCT116 cells after 1 hr by Western blot analysis; type: cell-based
# Procedure, shortened: (§1)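 HCT116 cells arrested in mitosis with 200 nM nocodazole for 24 h, then exposed to compound for 1 h over 9 concentrations. Lysed in Laemmli buffer, SDS-PAGE, PVDF immunoblot for phospho-Aurora-A Thr288 / Aurora-B Thr232 with HRP secondary and chemiluminescence. IC50 derived from blot profiles.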
# Aurora kinase B [4] = target: T2, Aurora kinase B; experiment: Inhibition of Aurora-B autophosphorylation at Thr232 in human HCT116 cells after 1 hr by Western blot analysis; type: cell-based; procedure, shortened: as §1
# HCT-116 = experiment: Cytotoxicity against human HCT116 cells; type: functional, cell-based
# Detroit 551 = experiment: Cytotoxicity against human Detroit 551 cells; type: cell-based
# HeLa [5] = experiment: Decrease in mitotic index in human HeLa cells after 10 to 12 hrs post thymidine block by pHH3Ser10/Hoechst33342 staining-based immunofluorescence analysis; type: functional, cell-based
# Procedure, shortened: (§2)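 HeLa cells synchronized by thymidine block, released and treated with compound, fixed at set times (4% paraformaldehyde, 30 min), permeabilized with 0.1% Triton X-100, blocked in 1% BSA. Stained with anti-pHH3Ser10 (1:500, 1.5 h, RT) and Alexa-594 secondary, Hoechst 33342 counterstain. Mitotic index is the percentage of pHH3Ser10-positive cells among about 2000-3000 cells per condition.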
# HeLa [6] = experiment: Increase in mitotic index in human HeLa cells after 10 to 12 hrs post thymidine block by pHH3Ser10/Hoechst33342 staining-based immunofluorescence analysis; type: functional, cell-based; procedure, shortened: as §2
# T2 sequence (Q96GD4 whole entry, the tested form may be a part): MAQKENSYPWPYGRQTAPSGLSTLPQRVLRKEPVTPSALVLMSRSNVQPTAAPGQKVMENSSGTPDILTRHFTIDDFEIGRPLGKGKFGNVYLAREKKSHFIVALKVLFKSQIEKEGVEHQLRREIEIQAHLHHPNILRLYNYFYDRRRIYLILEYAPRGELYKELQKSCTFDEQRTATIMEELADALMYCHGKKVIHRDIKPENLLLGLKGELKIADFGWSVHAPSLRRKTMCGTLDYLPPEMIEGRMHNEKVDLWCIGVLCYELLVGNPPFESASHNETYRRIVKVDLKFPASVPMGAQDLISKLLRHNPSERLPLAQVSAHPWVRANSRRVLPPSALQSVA
IC50 (Aurora kinase A [1]) [nM],IC50 (Aurora kinase B [2]) [nM],IC50 (Aurora kinase A [3]) [nM],IC50 (Aurora kinase B [4]) [nM],Compound,IC50 (HCT-116) [nM],IC50 (Detroit 551) [nM],Activity (HeLa [5]),Activity (HeLa [6])
451,976,–,–,O=C(Nc1ccc(CCNc2ncnc3oc(-c4ccccc4)c(Cl)c23)cc1)Nc1ccc(CN2CCCCC2)cc1,–,–,–,–
525,336,–,–,CC(C)c1ccccc1NC(=O)Nc1ccc(CCNc2ncnc3oc(-c4ccccc4)c(Cl)c23)cc1,–,–,–,–
139,443,–,–,CCc1ccc(NC(=O)Nc2ccc(CCNc3ncnc4oc(-c5ccccc5)c(Cl)c34)cc2)cc1,–,–,–,–
66.3,86.1,–,–,CCc1cccc(NC(=O)Nc2ccc(CCNc3ncnc4oc(-c5ccccc5)c(Cl)c34)cc2)c1,–,–,–,–
228,78.9,1510,133,O=C(Nc1ccc(CCNc2ncnc3oc(-c4ccccc4)c(Cl)c23)cc1)Nc1ccccc1CN1CCC(O)CC1,310,3500,Active,–
98.3,455,–,–,CN(C)Cc1ccc(NC(=O)Nc2ccc(CCNc3ncnc4oc(-c5ccccc5)c(Cl)c34)cc2)cc1,–,–,–,–
90.2,102,–,–,O=C(Nc1ccc(CCNc2ncnc3oc(-c4ccccc4)c(Cl)c23)cc1)Nc1cccc(CN2CCCCC2)c1,–,–,–,–
247,> 1000,–,–,CC(C)Cc1cccc(NC(=O)Nc2ccc(CCNc3ncnc4oc(-c5ccccc5)c(Cl)c34)cc2)c1,–,–,–,–
> 1000,> 1000,–,–,CC(C)Cc1ccc(NC(=O)Nc2ccc(CCNc3ncnc4oc(-c5ccccc5)c(Cl)c34)cc2)cc1,–,–,–,–
178,66.2,–,–,CCc1ccccc1NC(=O)Nc1ccc(CCNc2ncnc3oc(-c4ccccc4)c(Cl)c23)cc1,–,–,–,–
9,140,132,> 10000,CCN(C)Cc1cccc(NC(=O)Nc2ccc(CCNc3ncnc4oc(-c5ccccc5)c(Cl)c34)cc2)c1,342,9700,–,–
> 1000,700,–,–,CC(C)Cc1ccccc1NC(=O)Nc1ccc(CCNc2ncnc3oc(-c4ccccc4)c(Cl)c23)cc1,–,–,–,–
20,199,59.9,> 10000,CN(C)Cc1cccc(NC(=O)Nc2ccc(CCNc3ncnc4oc(-c5ccccc5)c(Cl)c34)cc2)c1,578,5000,–,Active
232,835,–,–,CCN(CC)Cc1ccc(NC(=O)Nc2ccc(CCNc3ncnc4oc(-c5ccccc5)c(Cl)c34)cc2)cc1,–,–,–,–
83.2,60.2,–,–,Cc1ccccc1NC(=O)Nc1ccc(CCNc2ncnc3oc(-c4ccccc4)c(Cl)c23)cc1,–,–,–,–
52.6,74.9,–,–,Cc1cccc(NC(=O)Nc2ccc(CCNc3ncnc4oc(-c5ccccc5)c(Cl)c34)cc2)c1,–,–,–,–
67.8,83.6,–,–,O=C(Nc1ccc(CCNc2ncnc3oc(-c4ccccc4)c(Cl)c23)cc1)Nc1cccc(CN2CCC(O)CC2)c1,–,–,–,–
55.5,73.3,–,–,Cc1ccc(NC(=O)Nc2ccc(CCNc3ncnc4oc(-c5ccccc5)c(Cl)c34)cc2)cc1,–,–,–,–
150,353,–,–,O=C(Nc1ccc(CCNc2ncnc3oc(-c4ccccc4)c(Cl)c23)cc1)Nc1ccc(CN2CCC(O)CC2)cc1,–,–,–,–
52,66.3,390,191,O=C(Nc1ccccc1)Nc1ccc(CCNc2ncnc3oc(-c4ccccc4)c(Cl)c23)cc1,153,7300,–,Active
–,–,73.4,23.7,CN(C)Cc1ccccc1NC(=O)Nc1ccc(CCNc2ncnc3oc(-c4ccccc4)c(Cl)c23)cc1,70,3100,Active,–
21.5,121,–,–,CCN(CC)Cc1cccc(NC(=O)Nc2ccc(CCNc3ncnc4oc(-c5ccccc5)c(Cl)c34)cc2)c1,–,–,–,–
> 1000,> 1000,–,–,CC(C)c1ccc(NC(=O)Nc2ccc(CCNc3ncnc4oc(-c5ccccc5)c(Cl)c34)cc2)cc1,–,–,–,–
198,122,–,–,O=C(Nc1ccc(CCNc2ncnc3oc(-c4ccccc4)c(Cl)c23)cc1)Nc1ccccc1CN1CCCCC1,–,–,–,–
233,657,–,–,CC(C)c1cccc(NC(=O)Nc2ccc(CCNc3ncnc4oc(-c5ccccc5)c(Cl)c34)cc2)c1,–,–,–,–
462,526,–,–,CCN(CC)Cc1ccccc1NC(=O)Nc1ccc(CCNc2ncnc3oc(-c4ccccc4)c(Cl)c23)cc1,–,–,–,–
